Assay [1] has as its target T1, Adenosine receptor A1 (Homo sapiens, UniProt P30542).
T1 sequence (P30542 whole entry): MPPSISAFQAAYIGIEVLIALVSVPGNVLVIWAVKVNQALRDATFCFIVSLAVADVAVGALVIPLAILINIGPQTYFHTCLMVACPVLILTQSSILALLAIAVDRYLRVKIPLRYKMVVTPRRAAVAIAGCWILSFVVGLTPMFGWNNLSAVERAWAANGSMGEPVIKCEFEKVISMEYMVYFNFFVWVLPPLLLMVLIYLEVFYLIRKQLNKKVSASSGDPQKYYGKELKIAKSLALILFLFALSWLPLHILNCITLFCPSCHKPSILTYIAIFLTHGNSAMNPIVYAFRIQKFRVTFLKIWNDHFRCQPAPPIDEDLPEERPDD
Description: Displacement of [3H]CCPA from human adenosine receptor A1 expressed in CHO cell membranes incubated for 90 mins by radioligand competition assay. On the set-up: species or system Cell membrane. In general terms: Loss of bound radioactivity is the signal in a displacement assay; it reports binding, not function.

Assay [2] concerns the target T2, Adenosine receptor A2a (Homo sapiens, UniProt P29274). Description: Displacement of [3H]MSX2 from human adenosine receptor A2A expressed in HEK293 cell membranes at 0.1 uM incubated for 30 mins by radioligand competition assay relative to control. Particulars: Cell membrane, in the assay text read “at 1 uM” for “at 0.1 uM”. The gist of the method:
(§1)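 A2A binding, [3H]MSX-2 1.0 nM. Membranes: rat brain striatum, or HEK293 cells expressing human A2A. Adenosine deaminase preincubation 20 min, then 30 min at rt in 50 mM Tris-HCl pH 7.4 with 2.5% DMSO. Nonspecific binding defined by 50 µM NECA. GF/B filtration, scintillation counting. Single-concentration percent inhibition, ≥3 experiments in duplicate or triplicate.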

The target of assay [3] is T3, Adenosine receptor A1 (Rattus norvegicus, UniProt P25099).
T3 sequence (P25099 whole entry): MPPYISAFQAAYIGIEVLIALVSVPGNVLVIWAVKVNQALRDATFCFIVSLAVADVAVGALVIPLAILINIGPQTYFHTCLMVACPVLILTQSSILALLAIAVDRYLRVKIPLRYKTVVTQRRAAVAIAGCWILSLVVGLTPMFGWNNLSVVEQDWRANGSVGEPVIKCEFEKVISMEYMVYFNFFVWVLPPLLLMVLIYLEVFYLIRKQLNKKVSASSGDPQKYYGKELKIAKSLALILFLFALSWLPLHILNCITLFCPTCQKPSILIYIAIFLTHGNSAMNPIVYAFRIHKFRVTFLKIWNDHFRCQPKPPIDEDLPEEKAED
The assay is described as follows: Displacement of [3H]DPCPX from rat brain cortical membrane A1AR in presence of 100 uM of GTP by scintillation counting analysis. The assay is classed as cell membranes, Cortex, Cell membrane.

The target of assay [4] is T2, Adenosine receptor A2a. The assay is described as follows: Displacement of [3H]MSX2 from human adenosine receptor A2A expressed in HEK293 cell membranes incubated for 30 mins by radioligand competition assay. On the set-up: species or system Cell membrane.
The target of assay [5] is T4, Adenosine receptor A2b (Rattus norvegicus) (UniProt P29276).
T4 sequence (whole entry): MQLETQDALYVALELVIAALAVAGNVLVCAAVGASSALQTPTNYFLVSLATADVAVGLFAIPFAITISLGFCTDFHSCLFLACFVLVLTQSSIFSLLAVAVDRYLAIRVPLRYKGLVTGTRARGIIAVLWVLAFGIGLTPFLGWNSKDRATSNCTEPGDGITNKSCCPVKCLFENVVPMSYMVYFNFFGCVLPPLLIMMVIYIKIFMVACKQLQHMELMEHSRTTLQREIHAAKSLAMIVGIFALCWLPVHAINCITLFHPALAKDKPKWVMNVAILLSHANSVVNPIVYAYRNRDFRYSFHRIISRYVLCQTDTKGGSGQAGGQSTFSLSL
Description: Displacement of [3H]PSB-603 from rat adenosine receptor A2B expressed in CHO cell membranes at 0.1 uM incubated for 75 mins by radioligand competition assay relative to control. Particulars: Cell membrane. The gist of the method: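 CHO membranes expressing human or rat A2B, [3H]PSB-603 0.3 nM. Nonspecific binding defined by 10 µM DPCPX. Preincubated 20 min with adenosine deaminase, then 75 min at rt in Tris-HCl pH 7.4 with 2.5% DMSO. Filters washed with ice-cold 50 mM Tris-HCl containing 0.1% BSA; scintillation counting.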

Assay [6] addresses Adenosine receptor A2a (Rattus norvegicus) (UniProt P30543). The assay is described as follows: Displacement of [3H]MSX2 from adenosine receptor A2A in rat brain striatum membranes at 0.1 uM incubated for 30 mins by radioligand competition assay relative to control. Particulars: Cell membrane. The gist of the method:
as §1

The target in assay [7] is T3, Adenosine receptor A1. The assay is described as follows: Displacement of [3H]DPCPX from rat adenosine receptor A1 by radioligand competition assay. The gist of the method: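 Rat brain cortical membranes, [3H]DPCPX 0.4 nM. Nonspecific binding defined by 10 μM DPCPX. Curves run with and without 100 μM GTP. Incubation 90 min at rt in 50 mM Tris-HCl pH 7.4, after 20 min adenosine deaminase preincubation. Filtration, then scintillation counting. GTP shift is the IC50 with GTP divided by the IC50 without GTP.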

T2 sequence (P29274 whole entry): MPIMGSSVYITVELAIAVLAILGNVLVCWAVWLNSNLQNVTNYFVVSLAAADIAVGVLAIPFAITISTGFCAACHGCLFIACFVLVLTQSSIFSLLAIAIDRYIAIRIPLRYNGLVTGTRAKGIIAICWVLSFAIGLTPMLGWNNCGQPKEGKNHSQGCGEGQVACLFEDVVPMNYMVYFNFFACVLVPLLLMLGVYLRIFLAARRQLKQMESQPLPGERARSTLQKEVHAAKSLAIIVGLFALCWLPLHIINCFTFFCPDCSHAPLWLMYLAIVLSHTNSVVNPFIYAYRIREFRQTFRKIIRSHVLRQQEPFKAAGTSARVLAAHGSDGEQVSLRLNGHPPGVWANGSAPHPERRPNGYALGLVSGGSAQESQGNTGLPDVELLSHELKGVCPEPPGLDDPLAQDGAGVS
Adenosine receptor A2a (Rattus norvegicus), sequence (P30543 whole entry): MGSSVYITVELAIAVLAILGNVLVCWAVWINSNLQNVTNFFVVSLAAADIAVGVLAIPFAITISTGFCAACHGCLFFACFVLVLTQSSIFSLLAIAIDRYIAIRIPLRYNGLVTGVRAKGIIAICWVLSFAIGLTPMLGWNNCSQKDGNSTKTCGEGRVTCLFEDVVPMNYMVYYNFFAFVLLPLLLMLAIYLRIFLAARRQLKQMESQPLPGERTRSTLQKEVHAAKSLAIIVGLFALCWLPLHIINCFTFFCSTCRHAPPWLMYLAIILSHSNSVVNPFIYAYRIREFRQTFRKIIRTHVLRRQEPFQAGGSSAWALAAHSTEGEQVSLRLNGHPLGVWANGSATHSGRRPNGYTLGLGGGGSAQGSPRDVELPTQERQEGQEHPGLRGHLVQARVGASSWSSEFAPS

As a reminder, the Ki is the dissociation constant of the complex between target and ligand, obtained from inhibition or displacement. The term inhibition denotes the relative decrease from the control value, in per cent. High values mean a response far below the control, low ones a response near the control. The term IC50 denotes the point on the concentration scale where inhibition reaches its midpoint. Turning to `COc1ccc(C(=O)Nc2nc(-c3ccccc3)c(C(=O)c3ccc(C)cc3)s2)cc1`, the inhibition constant (Ki) is 9.69 nM at Adenosine receptor A1 [1], above 1000 nM at Adenosine receptor A2a [4] and 0.0709 nM at Adenosine receptor A1 [7]. The inhibition was 28% on Adenosine receptor A2a [2], 7% in assay [5] and 15% in assay [6]. In addition, the half-maximal inhibitory concentration (IC50) at Adenosine receptor A1 [3] is 0.0763 nM.

The record behind these values is ChEMBL document CHEMBL4680130, “Substituted 4-phenylthiazoles: Development of potent and selective A, A and dual A/A adenosine receptor antagonists” (Eur J Med Chem, 2020).
